Data from paper PMC7132253 (Proceedings of the National Academy of Sciences of the …, 2020).
One block for each molecule: values may come before it.

Experiments:
WT mIL-2 = target: T1, WT mIL-2 (Mus musculus, UniProt P04351); test: NMR titration with line shape analysis; assay type: binding
T1 sequence (P04351 21-169): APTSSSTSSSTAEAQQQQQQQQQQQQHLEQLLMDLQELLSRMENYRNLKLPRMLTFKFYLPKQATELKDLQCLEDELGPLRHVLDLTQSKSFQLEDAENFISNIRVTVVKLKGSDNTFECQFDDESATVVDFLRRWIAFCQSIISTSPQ
Summary of the method: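 Kd derived by line-shape analysis (TITAN) of fast-exchange shifts of the V129γ2 and L133δ2 methyl peaks. Errors propagated from spectral signal-to-noise.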

[1] = test system: IL-2Rα+ mouse CTLL-2 cells; test: STAT5 phosphorylation; assay type: cell-based; settings: IL-2Rα+ CTLL-2 cells
[2] = target: wild-type mouse interleukin-2 (mouse, UniProt P04351); test: ITC
JES6-1 = test: Isothermal titration calorimetry of mIL-2 into JES6-1; assay type: binding; settings: ITC

Kd (WT mIL-2): 39400 ± 5500 nM
Molecule: COC(=O)[C@H](Cc1ccc(C#Cc2ccccc2)cc1)NC(=O)C[C@H]1CCCN(C(=N)N)C1 [Ro 26-4550]

Kd [2]: 2 nM
dH [2]: 12.7 kcal⋅mol^−1
B1: JES6-1 anti-mouse IL-2 monoclonal antibody (antibody, V domains shown)
VH: EIQLQQSGPELRRPGSSVKLSCKASGYNITDYLIHWVRHRPEHGLEWIGWIDPEDGETRYAQKFQSKATLTADTSSNAAYMQLSSLTPEDTATYFCARSLDSTYIYPFAYWGQGTLVTVSS
VL: DIVMTQSPFSLAVSEGEMVTINCKSSQSLLSSGNQKNYLAWYQQKPGQSPKLLIYYASTGQSGVPDRFIGSGSGTDFTLTISDVQAEDLADYYCLQHYISPPTFGAGTKLELK
effect of JES6-1 on mIL-2-mediated STAT5 activation [1]: fivefold reduced

Kd (JES6-1; 20 °C, 20 mM phosphate pH 7.2, 150 mM NaCl): 2 nM
B2: WT mIL-2: wild-type mouse interleukin-2 (amino acids 1-149), recombinant, expressed in E. coli (protein, UniProt P04351 21-169, looked up)
Interleukin-2: APTSSSTSSSTAEAQQQQQQQQQQQQHLEQLLMDLQELLSRMENYRNLKLPRMLTFKFYLPKQATELKDLQCLEDELGPLRHVLDLTQSKSFQLEDAENFISNIRVTVVKLKGSDNTFECQFDDESATVVDFLRRWIAFCQSIISTSPQ

decrease in binding affinity relative to WT mIL-2 (JES6-1): 1,000 fold
B3: R52A mIL-2: designed point mutant R52A of mouse IL-2 that eliminates all C-capping interactions (protein)
chain: APTSSSTSSSTAEAQQQQQQQQQQQQHLEQLLMDLQELLSRMENYRNLKLPAMLTFKFYLPKQATELKDLQCLEDELGPLRHVLDLTQSKSFQLEDAENFISNIRVTVVKLKGSDNTFECQFDDESATVVDFLRRWIAFCQSIISTSPQ
effect of JES6-1 on mIL-2-mediated STAT5 activation [1]: independent of JES6-1
